In the library only some 2.1% were active in any assay of this set; here they are far more common.
Mot1-301 SUMO: inhibitors of SUMOylation pathway: yeast Mot1-301 growth rescue; growth rescue, % at 18.8 µM; S. cerevisiae Mot1-301 growth rescue, ATP luminescence, 38.5C; percent above DMSO median, 100 means doubled; actives 1% (n = 320,000); AID 2716;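 active = every valid replicate shows activation above 250% relative to neutral control wells; inactive = the rest, any valid replicate at or below 250%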;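 note: OY570 slx delta 5 strain wells were the positive control but not used for scaling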
ASAP1 GAP inh: ASAP1 ArfGAP inhibition | AID 624377 | inhibition, % at 16.5 µM | ASAP1-stimulated ARF1 GTP hydrolysis, GDP FP detection | actives 0.19% (n = 360,000) | Q9ULH1; in the data active = inhibition above about 25%;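 note: 0% = vehicle with enzyme and substrate and 100% = no enzyme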
Target sequence (Q9ULH1 325-724 limits assumed): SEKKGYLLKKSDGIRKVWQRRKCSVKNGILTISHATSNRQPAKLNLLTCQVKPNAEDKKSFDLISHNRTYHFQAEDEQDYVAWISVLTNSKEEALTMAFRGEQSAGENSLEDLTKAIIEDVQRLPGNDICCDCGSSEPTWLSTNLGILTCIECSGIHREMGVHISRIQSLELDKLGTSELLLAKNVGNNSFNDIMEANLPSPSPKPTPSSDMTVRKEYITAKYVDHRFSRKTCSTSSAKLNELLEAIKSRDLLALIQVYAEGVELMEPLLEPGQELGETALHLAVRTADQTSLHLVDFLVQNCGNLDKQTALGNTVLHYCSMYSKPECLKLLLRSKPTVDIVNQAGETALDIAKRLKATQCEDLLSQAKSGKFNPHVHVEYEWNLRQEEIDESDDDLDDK
APOBEC3A inh: human APOBEC3A DNA deaminase inhibition | actives 0.41% (n = 330,000) | inhibition, % at 20 µM | recombinant A3A, FAM/TAMRA ssDNA deamination fluorescence | AID 493011;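 active = at least 40% inhibition at 20 µM here, with at most 30% in a related deaminase screen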;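 note: plate controls were A3A with DMSO for no effect and wells lacking A3A enzyme for full effect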
Target sequence (P31941 whole entry, looked up): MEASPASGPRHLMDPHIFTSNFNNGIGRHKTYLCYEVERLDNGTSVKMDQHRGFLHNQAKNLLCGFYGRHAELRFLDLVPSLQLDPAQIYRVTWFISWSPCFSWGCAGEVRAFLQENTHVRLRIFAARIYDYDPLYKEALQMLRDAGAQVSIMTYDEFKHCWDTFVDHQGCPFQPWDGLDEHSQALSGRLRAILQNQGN
ARFGAP1 inhibitor: inhibits rat ARF GTPase activating protein 1; Arfgap1-stimulated ARF1 GTP hydrolysis, GDP FP detection; actives 0.26% (n = 360,000); inhibition, % at 16.5 µM; Q62848; AID 651572;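 active = inhibition above a per-plate limit, mean inhibition of low control wells plus 3 SD, cut at about 25% in these data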;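 note: 0% = DMSO wells with enzyme and 100% = wells lacking Arfgap1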
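Material: rat Arfgap1 GAP domain (His6, aa 1-136), purified enzyme. Also added: human ARF1(Δ1-17)-GTP substrate. Compound dosing: 16.5 µM single point, 1.26% DMSO. Timing: enzyme reaction 120 min at 25 °C after 20 min preincubation. Signal: GDP detection by fluorescence polarization. Read-out basis: percent inhibition of GAP-stimulated GDP formation, scaled between DMSO and no-Arfgap1 medians.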
APOBEC3G inh: inhibitors of human APOBEC3G DNA deaminase; recombinant A3G, ssDNA deamination FAM/TAMRA fluorescence; actives 0.28% (n = 330,000); Q9HC16; inhibition, % at 20 µM;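 active = inhibition of at least 40% at 20 µM, with no more than 30% in the related APOBEC3A deaminase screen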;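 note: plate controls were DMSO wells with A3G for no effect and wells lacking A3G enzyme for full effect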
Statin myotox sup: protects C2C12 myotubes from simvastatin toxicity; ATP luminescence, 48 h; scaled: DMSO 0, geranylgeraniol control 100; rescue of ATP level, % at 7.49 µM; actives 0.78% (n = 330,000);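 active = mean ATP rescue above about 67%, or every replicate alone reaching that limit, limit read from the data, passing the limit was not always enough; inconclusive = no clear call, values can overlap the other calls; inactive = mean under the limit and some replicate under it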;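 note: myotubes were challenged with 10 µM simvastatin during compound exposure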
Mot1 SUMO dose: yeast SUMO pathway inhibition in dose response; S. cerevisiae Mot1-301 galactose growth, ATP luminescence, 24 h; -100 = growth of slx-deleted rescue strain; shares compounds with Mot1-301 SUMO; growth activity, percent, % at 42 µM; 2,300 tested, under 10 active;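 active = Signal drops as the depositor expects, and the fitted half-maximal dose is no more than ten times the top valid tested dose; inconclusive = Poor fit, or a flat curve whose signal drops by 30% to 70%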;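 note: more negative values mean stronger growth rescue toward the control strain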
Active calls of the source: *; ? = inconclusive; · = not tested or not shown; + = active, no number; [ ] = dose if it differs, or a comment.

SMILES | Mot1-301 SUMO | ASAP1 GAP inh | APOBEC3A inh | ARFGAP1 inhibitor | APOBEC3G inh | Statin myotox sup | Mot1 SUMO dose
O=C(NNC(=O)c1ccccc1O)c1ccco1 | + | -1 | 1 | -12 | -1 | · | 0
CN(C)CC(=O)Nc1ccc2c(c1)[C@H]1C[C@H](CC(=O)NCCc3ccccc3)O[C@H](CO)[C@H]1O2 | · | · | · | · | · | 0 | ·
COC(=O)c1ccc(CSc2nnnn2-c2ccccc2)o1 | + | -5 | -4 | -4 | -4 | 4 | 1
CNS(=O)(=O)c1cccc(C(=O)NCC2(N3CCCCC3)CCCCC2)c1 | 402* | 6 | 8 | -12 | -3 | 9 | 0
O=C(O)c1cn(Cc2ccccn2)c(=O)c2ccccc12 | + | 11 | -4 | 2 | -6 | · | 0
CC(=O)N1CCN(C(=S)c2cccc([N+](=O)[O-])c2)CC1 | -10 | 5 | -6 | 2 | -9 | · | ·
Cc1ccccc1-c1nc(CN2CCC(C(=O)NCCCN3CCCC3)CC2)c(C)o1 | -1 | -1 | 2 | -1 | -7 | -10 | ·
O=C(C[C@H]1C[C@H]2c3cc(NC(=O)c4cccnc4)ccc3O[C@H]2[C@@H](CO)O1)NCc1cccnc1 | · | · | · | · | · | 0 | ·
Cc1cc2c(cc1C)-c1nnc(-c3ccc4ccccc4n3)n1C(C)(C)C2 | 644* | · | -1 | · | -6 | · | 0
N#C/C(=C/c1ccc(N2CCCCC2)o1)C(=O)Nc1ccc(Cl)cc1 | 587* | 4 | -31 | -5 | -70 | -36 | 0
COc1ccc(NC(=O)Nc2ccc3c(c2)C(=O)N(C)C[C@H](OC)[C@@H](C)CN[C@@H](C)CO3)cc1 | · | · | · | · | · | 9 | ·
CCCNC(=O)C[C@H]1CC[C@H]2[C@H](COc3ccc(NC(=O)Nc4c(C)noc4C)cc3C(=O)N2C)O1 | · | · | · | · | · | 5 | ·
Cc1nc(NCCN2CCOCC2)c2nnn(Cc3c(F)cccc3Cl)c2n1 | 629* | -3 | 1 | 7 | 7 | 1 | 0
O=C(O)c1ccc(/C=N/NC(=O)c2cc(-c3ccc4c5c(cccc35)CC4)n[nH]2)cc1 | + | 0 | -2 | -7 | -4 | · | 0
O=C(Nc1nnc(COc2ccc(F)cc2)s1)c1cccs1 | 940* | 13 | -1 | 0 | 2 | -7 | -1
CC(C)C#Cc1ccc2c(c1)O[C@@H](CN(C)Cc1cncnc1)[C@@H](C)CN([C@H](C)CO)S2(=O)=O | · | · | · | · | · | 4 | ·
N#C[C@@H]1[C@H](c2ccc(-c3ccccc3F)cc2)[C@H](CO)N1C(=O)Cc1ccccc1 | · | · | · | · | · | 17 | ·
N#CC1=C(SCC(N)=O)NC(=O)CC1c1ccccc1Cl (centres undefined) | 613* | 6 | -3 | -6 | -5 | · | 0
O=C(Nc1nc(-c2ccccn2)cs1)c1ccc2c(c1)OCCO2 | 369* | 9 | 0 | 12 | -4 | -84 | 0
COc1ccc(/C=C2/SC(=O)N(NS(=O)(=O)c3ccccc3)C2=S)cc1OC | 375* | 20 | -2 | 5 | -5 | 46 | -2
O=C(O)c1cccc(NC(=O)c2cccc(S(=O)(=O)Nc3cccc([N+](=O)[O-])c3)c2)c1 | 419* | -4 | -3 | 6 | -9 | 7 | 2
CCOC(=O)C1CCN(C(=O)C(C)Sc2ccc(Cl)cc2)CC1 (centres undefined) | -19 | -5 | -1 | -9 | -8 | 8 | ·
CO[C@H]1CN(C)C(=O)c2cc(NS(C)(=O)=O)ccc2OC[C@H](C)N(C(=O)C2CCCCC2)C[C@H]1C | · | · | · | · | · | 1 | ·
Cc1cccc(C)c1NC(=O)CN(C)C(=O)c1cc([N+](=O)[O-])ccc1N1CCOCC1 | 24 | 10 | 2 | 2 | 7 | 3 | ·
CCOC(=O)CNC(=O)N1CCC(CCC(=O)N(C)Cc2ccccc2)CC1 | -5 | 7 | 0 | 20 | -6 | -5 | ·
SMILES | Mot1-301 SUMO | ASAP1 GAP inh | APOBEC3A inh | ARFGAP1 inhibitor | APOBEC3G inh | Statin myotox sup | Mot1 SUMO dose
O=C(C[C@H]1CC[C@@H]2[C@H](COC[C@H](O)CN2CCC(F)(F)F)O1)NCC1CCCCC1 | · | · | · | · | · | 3 | ·
Cn1c2ccccc2c2cc(C(=O)NNC(=O)CCl)sc21 | -5 | 8 | -5 | 2 | -8 | · | ·
O=C(COc1ccccc1)Nc1cccc(-c2nnc(-c3ccccc3)o2)c1 | + | 6 | -3 | 12 | -7 | · | 1
C/C(=N/Nc1ccc(F)cc1)c1ccc(Cl)s1 | 384* | -11 | 1 | -3 | -4 | 6 | 0
Cc1ccccc1-c1cnc2c(c1)C(=O)N([C@H](C)CO)C[C@@H](C)[C@@H](CN(C)CC1CCOCC1)O2 | · | · | · | · | · | 12 | ·
CC1CCN(CCCOc2ccc(OCc3ccccc3)cc2)CC1 | 551* | 1 | 1 | -9 | 1 | · | 0
O=C(Cc1ccccn1)N1[C@H](CO)[C@H]2c3ccccc3NC[C@H]21 | · | · | · | · | · | -8 | ·
CCCCC(O)(c1ccc(F)cc1)C(CN1CCOCC1)c1ccc(Cl)cc1 (centres undefined) | 537* | 5 | -1 | 7 | -8 | 16 | 0[21 µM]
Cc1cccc(N2CCN(C(=O)CN3C(=O)NC(C)(C)C3=O)CC2)c1C | 527* | 4 | -1 | -11 | -6 | · | 0
O=S1(=O)CC(N2CCCCC2)C(N2CCCCC2)C1 (centres undefined) | 366* | -5 | -1 | -4 | -1 | · | 0
CCCN1C(=O)c2[nH]nc(-c3cc(Cl)c(C)cc3O)c2C1c1ccc(O)c(OC)c1 (centres undefined) | 571* | 6 | 4 | 0 | -1 | · | 0
COc1cccc(NC(=O)Nc2cc(C(=O)NC(C)C)ccc2N2CC3CC(C2)c2cccc(=O)n2C3)c1 (centres undefined) | 402* | 5 | -7 | 3 | -8 | -5 | 1
Cc1ccc(C(=O)Nc2ccc3c(c2)OCCO3)c(Cl)c1 | 408* | -11 | -2 | 1 | -7 | -3 | -1
Cc1ccccc1-c1ccc([C@H]2[C@@H](CO)N3CCCCN(Cc4cccnc4)C[C@H]23)cc1 | · | · | · | · | · | -2 | ·
O=c1cc(COc2ncnc3ccccc23)nc2sccn12 | 543* | -15 | 12 | -14 | 7 | -3 | 0
CC(C)NC(=O)N(C)C[C@@H]1Oc2ncc(C#Cc3ccncc3)cc2C(=O)N([C@@H](C)CO)C[C@H]1C | · | · | · | · | · | 6 | ·
CCCC(=O)Nc1ccc2c(c1)OC[C@H](C)N(Cc1ccc(-c3ccccn3)cc1)C[C@@H](C)[C@@H](OC)CN(C)C2=O | · | · | · | · | · | -12 | ·

Source: PubChem (several laboratories)
